Measured values published in the RNAGym collection of RNA variant scans (doi:10.1126/science.aae0568).
This sample holds only a part of the variants without activity.

B1: tRNA (parent)
chain: GUUCCGUUGGCGUAAUGGUAACGCGUCUCCCUCCUAAGGAGAAGACUGCGGGUUCGAGUCCCGUACGGAACG

Variants of: B1
Assay: yeast fitness relative to wild type (ratio to wild type); higher = fitter; tRNA-Arg(CCU), competitive growth, 37 C, YPD
In short: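 Gene amplicons from the start population and from each of six end populations were read by 100-nucleotide paired-end sequencing. Those end populations came from pooled Saccharomyces cerevisiae strains carrying tRNA-Arg(CCU) gene variants at the native locus, competed in YPD at 37°C for 24 hours. Fitness relative to wild type was worked out from changes in genotype frequencies. Genotypes needed ≥ 100 starting reads, and estimates < 0.5 were set to 0.5.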

| Variant | yeast fitness |
| --- | --- |
| C4G C22U C34G A36U G67A | ≤ 0.5 |
| C4G G23C C55U A70U | ≤ 0.5 |
| C4G C29A C46A G58A | 0.525 |
| C4G A40U A42C A57C | ≤ 0.5 |
| C4G A42G A45U C66U | 0.659 |
| C4G A42C G50A | ≤ 0.5 |
| C4G C30G A69C A70G | ≤ 0.5 |
| C4G C11G C33G U47A | ≤ 0.5 |
| C4G G12U A14C C49U C66U | ≤ 0.5 |
| C4G C30A G50U C66U | ≤ 0.5 |
| C4G C60U C61G | ≤ 0.5 |
| C4G C24G G25A U35A G51C | ≤ 0.5 |
| C4G C24U U59C | ≤ 0.5 |
| C4G C29A C34U A36U G50A | 0.568 |
| C4G C5G C31A U35C C46A G67A | ≤ 0.5 |
| C4G A37U C60U | ≤ 0.5 |
| C4G C24U A45C | 0.6 |
| C4G A21G U32A | 0.672 |
| C4G G9C G41A | ≤ 0.5 |
| C4G C49U C62U | 0.653 |
| C4G C5A U28G | ≤ 0.5 |

| Variant | yeast fitness |
| --- | --- |
| C4G C24G G41C | ≤ 0.5 |
| C4G G17C A20U A37C | 0.717 |
| C4G A45G G68C | 0.567 |
| C4G A20U C46U | 0.614 |
| C4G G17A C55U A70G | ≤ 0.5 |
| C4G C22A | 0.767 |
| C4G C27G C46G U54C | 0.64 |
| C4G C29G A37G | 0.598 |
| C4G G25A C66A | ≤ 0.5 |
| C4G C11G C55U | ≤ 0.5 |
| C4G A40U A69U | 0.72 |
| C4G A21G C31G C33G | ≤ 0.5 |
| C4G G17A C22A G38A C49U U53C | ≤ 0.5 |
| C4G C24G G58C | ≤ 0.5 |
| C4G C31G G38U | ≤ 0.5 |
| C4G G17A G56C C60G C66U | ≤ 0.5 |
| C4G C22G U64A A65U | ≤ 0.5 |
| C4G C30G | 0.713 |
| C4G C11A G17A A20G C27U A43U C49G | ≤ 0.5 |
| C4G G6C G25A C29A C31A C33G G41C | ≤ 0.5 |
| C4G C5U A43G | ≤ 0.5 |

| Variant | yeast fitness |
| --- | --- |
| C4G A43C | 0.853 |
| C4G C11A A14U C22A C24G | ≤ 0.5 |
| C4G C29A | 0.757 |
| C4G C5U C30U G39A | ≤ 0.5 |
| C4G A45G A57U C66U | 0.512 |
| C4G G6C A43U G48A C66G | 0.512 |
| C4G C11G C55U C61A G67A | ≤ 0.5 |
| C4G G17A C29U C62U | ≤ 0.5 |
| C4G C11G C55U C61A G68A | ≤ 0.5 |
| C4G G41A | 0.768 |
| C4G C11G C27G A57G U59G | ≤ 0.5 |
| C4G G17C C22A C27G C33U C49G | ≤ 0.5 |
| C4G C46A | 0.915 |
| C4G C46U | 0.861 |
| C4G A45G U54A | ≤ 0.5 |
| C4G A43U G44C | 0.531 |
| C4G A36U C46G C62A A69C | ≤ 0.5 |
| C4G C5G U8C G23C C29U A45U C60U C62U A70C | ≤ 0.5 |
| C4G C5G C29G | ≤ 0.5 |
| C4G C22U C30A C34U G38C | ≤ 0.5 |
| C4G C31A C33G G51C C60G | ≤ 0.5 |

| Variant | yeast fitness |
| --- | --- |
| C4G C5U U13A A40C G58A G68C | ≤ 0.5 |
| C4G C60G | 0.615 |
| C4G C33A | 0.653 |
| C4G G25A U28C A36C C60U U64A C66U | ≤ 0.5 |
| C4G C34U U35G A57G | ≤ 0.5 |
| C4G G10A C30G A43G A57U | ≤ 0.5 |
| C4G A45U | 0.91 |
| C4G C5A U16A G17A G50A | ≤ 0.5 |
| C4G C11A U32G A36G | ≤ 0.5 |
| C4G G39C A45G A57C A65U C66U | 0.796 |
| C4G C29U A36C A40U C55G | ≤ 0.5 |
| C4G G9A G39A G63A | ≤ 0.5 |
| C4G G10C C34U C46G | ≤ 0.5 |
| C4G A37U | 0.681 |
| C4G C5A A21U C34G | ≤ 0.5 |
| C4G G9C C34A A36G A40C | ≤ 0.5 |
| C4G C31A C33G G51C G52A C60G | ≤ 0.5 |
| C4G G12A G38C C66U | ≤ 0.5 |
| C4G G17A A40G | ≤ 0.5 |
| C4G C24A C46U A70G | ≤ 0.5 |
